For assay [1], the target named is Serine/threonine-protein kinase PLK1 (Homo sapiens) (UniProt P53350). The assay is described as follows: Inhibition of PLK1 Lys1 labeling site in human A-375 cells at 0.5 uM by KiNativ Profiling analysis relative to control. The format is cell-based.
Assay [2] has as its target Serine/threonine-protein kinase Nek6 (Homo sapiens) (UniProt Q9HC98). The assay is described as follows: Inhibition of NEK6 Lys2 labeling site in human A-375 cells at 0.05 uM by KiNativ Profiling analysis relative to control. The format is cell-based.
The target of assay [3] is Glycogen synthase kinase-3 alpha (Homo sapiens) (UniProt P49840). In words: Inhibition of GSK3A Lys2 labeling site in human A-375 cells at 5 uM by KiNativ Profiling analysis relative to control. The format is cell-based.
Chain of Glycogen synthase kinase-3 alpha (Homo sapiens) (P49840 2-483 limits assumed): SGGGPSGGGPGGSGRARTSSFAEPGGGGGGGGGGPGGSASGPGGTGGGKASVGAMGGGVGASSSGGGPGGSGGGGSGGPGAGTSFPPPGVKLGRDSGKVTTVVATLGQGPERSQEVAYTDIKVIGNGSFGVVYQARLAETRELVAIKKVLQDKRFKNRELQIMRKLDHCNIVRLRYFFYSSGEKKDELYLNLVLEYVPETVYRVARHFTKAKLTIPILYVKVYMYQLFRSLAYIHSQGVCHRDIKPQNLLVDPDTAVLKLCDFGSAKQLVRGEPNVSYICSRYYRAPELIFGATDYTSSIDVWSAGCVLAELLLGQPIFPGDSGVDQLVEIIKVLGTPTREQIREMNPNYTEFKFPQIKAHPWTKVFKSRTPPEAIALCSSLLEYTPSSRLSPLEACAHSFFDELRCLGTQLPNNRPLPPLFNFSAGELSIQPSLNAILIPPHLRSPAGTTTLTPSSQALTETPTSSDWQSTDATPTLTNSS
Assay [4] has as its target DNA-PK/Ku70/Ku85 (Homo sapiens) (UniProt P78527+P12956+P13010). The assay is described as follows: Inhibition of DNAPK ATP labeling site harbouring KGGSWIQEINVAEK in human A-375 cells at 0.5 uM by KiNativ Profiling analysis relative to control. The format is cell-based. Put shortly:
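Live A375 melanoma cells were treated with compound at 0.5 or 5 μM, then lysed. Lysates were labeled with a lysine-reactive ATP or ADP-biotin probe. The read-out was protection of each kinase probe-labeling site from labeling, relative to control.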

Assay [5] addresses Cyclin-dependent kinase 18 (Homo sapiens) (UniProt Q07002). In words: Inhibition of PCTAIRE3 Lys1 labeling site harbouring SKLTENLVALKEIRLEHEEGAPCTAIR in human A-375 cells at 0.5 uM by KiNativ Profiling analysis relative to control. The format is cell-based. Put shortly: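 Live A375 melanoma cells were treated with compound at 5 or 0.5 μM, then lysed. Lysates were labeled with a lysine-reactive ATP or ADP-biotin probe. Read-out was the compound's protection of kinase labeling sites from probe labeling (KiNativ).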

Assay [6] deals with Serine/threonine-protein kinase WNK3 (Homo sapiens) (UniProt Q9BYP7). In words: Inhibition of Wnk3 Lys2 labeling site in human A-375 cells at 5 uM by KiNativ Profiling analysis relative to control. The format is cell-based.
Assay [7] concerns the target T1, Dual specificity mitogen-activated protein kinase kinase 5 (Homo sapiens) (UniProt Q13163).
T1 sequence (whole entry): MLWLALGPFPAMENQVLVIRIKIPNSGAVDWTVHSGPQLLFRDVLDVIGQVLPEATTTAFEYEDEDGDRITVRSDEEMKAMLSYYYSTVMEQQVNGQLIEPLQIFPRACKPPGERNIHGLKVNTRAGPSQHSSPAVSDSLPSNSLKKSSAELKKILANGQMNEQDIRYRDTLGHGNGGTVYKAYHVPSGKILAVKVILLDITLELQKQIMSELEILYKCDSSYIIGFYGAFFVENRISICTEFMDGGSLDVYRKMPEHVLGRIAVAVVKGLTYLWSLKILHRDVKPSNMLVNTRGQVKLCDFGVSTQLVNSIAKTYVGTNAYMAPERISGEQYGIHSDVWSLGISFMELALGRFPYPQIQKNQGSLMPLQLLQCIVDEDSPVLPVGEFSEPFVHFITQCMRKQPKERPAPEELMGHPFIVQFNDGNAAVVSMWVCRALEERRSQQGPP
The assay is described as follows: Inhibition of MAP2K5 Lys2 labeling site in human A-375 cells at 0.5 uM by KiNativ Profiling analysis relative to control. The format is cell-based.

Assay [8] has as its target Activated CDC42 kinase 1 (Homo sapiens) (UniProt Q07912). In words: Inhibition of ACK Lys1 labeling site in human A-375 cells at 0.05 uM by KiNativ Profiling analysis relative to control. The format is cell-based.
Assay [9] has as its target Tyrosine-protein kinase receptor UFO (Homo sapiens) (UniProt P30530). In words: Inhibition of AXL ACT labeling site in human A-375 cells at 0.05 uM by KiNativ Profiling analysis relative to control. The format is cell-based.
Assay [10] can be described thus: Inhibition of KHS1 Lys2 labeling site in human A-375 cells at 0.5 uM by KiNativ Profiling analysis relative to control. The conditions noted are these: condition cancer.
Assay [11] has as its target T2, Mitogen-activated protein kinase kinase kinase 2 (Homo sapiens) (UniProt Q9Y2U5).
T2 sequence (whole entry): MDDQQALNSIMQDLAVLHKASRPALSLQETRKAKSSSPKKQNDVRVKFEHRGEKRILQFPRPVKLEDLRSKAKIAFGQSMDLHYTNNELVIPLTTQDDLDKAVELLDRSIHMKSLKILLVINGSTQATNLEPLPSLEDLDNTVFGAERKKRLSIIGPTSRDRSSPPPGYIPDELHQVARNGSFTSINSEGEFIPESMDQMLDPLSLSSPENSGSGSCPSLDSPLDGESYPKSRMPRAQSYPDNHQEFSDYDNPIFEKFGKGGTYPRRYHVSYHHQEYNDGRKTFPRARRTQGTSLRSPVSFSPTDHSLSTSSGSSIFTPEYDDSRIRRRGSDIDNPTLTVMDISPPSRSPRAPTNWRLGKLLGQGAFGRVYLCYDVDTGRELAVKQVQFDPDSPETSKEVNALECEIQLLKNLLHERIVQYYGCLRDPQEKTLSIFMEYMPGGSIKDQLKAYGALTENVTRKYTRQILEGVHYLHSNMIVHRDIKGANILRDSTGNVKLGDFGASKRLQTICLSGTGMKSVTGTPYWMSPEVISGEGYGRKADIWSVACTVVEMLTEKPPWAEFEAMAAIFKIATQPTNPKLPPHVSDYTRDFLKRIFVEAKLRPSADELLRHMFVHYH
In words: Inhibition of MAP3K2 Lys2 labeling site in human A-375 cells at 5 uM by KiNativ Profiling analysis relative to control. The format is cell-based.

Assay [12] deals with Dual specificity mitogen-activated protein kinase kinase 1 (Homo sapiens) (UniProt Q02750). In words: Inhibition of MAP2K1 Lys2 labeling site harbouring DVKPSNILVNSR in human A-375 cells at 0.5 uM by KiNativ Profiling analysis relative to control. The format is cell-based.
Chain of Dual specificity mitogen-activated protein kinase kinase 1 (Homo sapiens) (Q02750 whole entry): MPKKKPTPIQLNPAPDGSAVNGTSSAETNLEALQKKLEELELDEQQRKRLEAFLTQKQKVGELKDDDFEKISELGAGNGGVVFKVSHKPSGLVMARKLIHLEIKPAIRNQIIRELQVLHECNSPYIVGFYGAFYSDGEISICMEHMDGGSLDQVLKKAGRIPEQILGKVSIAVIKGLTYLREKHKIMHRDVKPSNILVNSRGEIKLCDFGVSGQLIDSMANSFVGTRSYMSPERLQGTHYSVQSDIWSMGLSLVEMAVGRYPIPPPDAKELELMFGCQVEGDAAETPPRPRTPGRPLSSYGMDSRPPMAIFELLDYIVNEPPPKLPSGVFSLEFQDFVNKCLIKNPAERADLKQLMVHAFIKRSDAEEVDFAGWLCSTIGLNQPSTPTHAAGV
Assay [13] addresses T2, Mitogen-activated protein kinase kinase kinase 2 (Homo sapiens). In words: Inhibition of MAP3K2 Lys1 labeling site harbouring VYLCYDVDTGRELAVKQVQFDPDSPETSKEVNALECEIQLLK in human A-375 cells at 0.5 uM by KiNativ Profiling analysis relative to control. The format is cell-based.
Assay [14] has as its target Casein kinase I isoform delta (Homo sapiens) (UniProt P48730). In words: Inhibition of CK1delta Lys2 labeling site in human A-375 cells at 0.05 uM by KiNativ Profiling analysis relative to control. The format is cell-based.

Chain of Serine/threonine-protein kinase Nek6 (Homo sapiens) (Q9HC98 whole entry): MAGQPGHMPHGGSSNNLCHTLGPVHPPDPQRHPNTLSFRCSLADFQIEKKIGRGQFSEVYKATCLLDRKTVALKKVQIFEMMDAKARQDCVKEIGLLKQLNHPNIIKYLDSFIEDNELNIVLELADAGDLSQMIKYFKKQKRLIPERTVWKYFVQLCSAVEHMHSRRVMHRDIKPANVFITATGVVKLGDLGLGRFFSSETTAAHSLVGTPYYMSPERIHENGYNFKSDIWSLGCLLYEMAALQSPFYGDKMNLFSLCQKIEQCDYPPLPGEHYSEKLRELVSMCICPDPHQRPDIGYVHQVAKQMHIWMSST
Chain of Cyclin-dependent kinase 18 (Homo sapiens) (Q07002 whole entry): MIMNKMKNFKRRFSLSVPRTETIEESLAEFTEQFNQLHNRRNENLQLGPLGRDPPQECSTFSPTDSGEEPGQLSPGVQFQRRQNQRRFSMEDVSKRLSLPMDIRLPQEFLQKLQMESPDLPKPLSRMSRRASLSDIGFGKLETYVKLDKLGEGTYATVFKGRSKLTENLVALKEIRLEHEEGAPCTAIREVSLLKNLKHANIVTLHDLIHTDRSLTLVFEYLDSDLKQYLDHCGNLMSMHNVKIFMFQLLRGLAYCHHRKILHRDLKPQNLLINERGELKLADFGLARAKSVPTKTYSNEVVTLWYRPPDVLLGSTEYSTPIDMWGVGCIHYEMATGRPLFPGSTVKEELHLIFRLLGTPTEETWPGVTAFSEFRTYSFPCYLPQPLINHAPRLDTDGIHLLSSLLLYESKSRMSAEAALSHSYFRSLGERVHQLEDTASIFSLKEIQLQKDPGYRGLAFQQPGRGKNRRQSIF
Chain of Casein kinase I isoform delta (Homo sapiens) (P48730 whole entry, looked up, canonical isoform): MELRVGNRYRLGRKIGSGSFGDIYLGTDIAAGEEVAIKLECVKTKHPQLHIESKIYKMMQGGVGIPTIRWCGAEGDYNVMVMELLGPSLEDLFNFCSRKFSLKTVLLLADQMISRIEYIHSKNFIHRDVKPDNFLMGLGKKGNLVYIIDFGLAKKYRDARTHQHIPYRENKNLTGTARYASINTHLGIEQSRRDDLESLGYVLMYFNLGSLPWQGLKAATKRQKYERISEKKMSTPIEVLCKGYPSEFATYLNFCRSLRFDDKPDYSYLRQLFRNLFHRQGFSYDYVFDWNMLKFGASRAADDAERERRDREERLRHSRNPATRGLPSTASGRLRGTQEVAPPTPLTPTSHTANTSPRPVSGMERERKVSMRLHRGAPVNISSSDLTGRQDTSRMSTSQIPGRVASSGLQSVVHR
Chain of Tyrosine-protein kinase receptor UFO (Homo sapiens) (P30530 whole entry): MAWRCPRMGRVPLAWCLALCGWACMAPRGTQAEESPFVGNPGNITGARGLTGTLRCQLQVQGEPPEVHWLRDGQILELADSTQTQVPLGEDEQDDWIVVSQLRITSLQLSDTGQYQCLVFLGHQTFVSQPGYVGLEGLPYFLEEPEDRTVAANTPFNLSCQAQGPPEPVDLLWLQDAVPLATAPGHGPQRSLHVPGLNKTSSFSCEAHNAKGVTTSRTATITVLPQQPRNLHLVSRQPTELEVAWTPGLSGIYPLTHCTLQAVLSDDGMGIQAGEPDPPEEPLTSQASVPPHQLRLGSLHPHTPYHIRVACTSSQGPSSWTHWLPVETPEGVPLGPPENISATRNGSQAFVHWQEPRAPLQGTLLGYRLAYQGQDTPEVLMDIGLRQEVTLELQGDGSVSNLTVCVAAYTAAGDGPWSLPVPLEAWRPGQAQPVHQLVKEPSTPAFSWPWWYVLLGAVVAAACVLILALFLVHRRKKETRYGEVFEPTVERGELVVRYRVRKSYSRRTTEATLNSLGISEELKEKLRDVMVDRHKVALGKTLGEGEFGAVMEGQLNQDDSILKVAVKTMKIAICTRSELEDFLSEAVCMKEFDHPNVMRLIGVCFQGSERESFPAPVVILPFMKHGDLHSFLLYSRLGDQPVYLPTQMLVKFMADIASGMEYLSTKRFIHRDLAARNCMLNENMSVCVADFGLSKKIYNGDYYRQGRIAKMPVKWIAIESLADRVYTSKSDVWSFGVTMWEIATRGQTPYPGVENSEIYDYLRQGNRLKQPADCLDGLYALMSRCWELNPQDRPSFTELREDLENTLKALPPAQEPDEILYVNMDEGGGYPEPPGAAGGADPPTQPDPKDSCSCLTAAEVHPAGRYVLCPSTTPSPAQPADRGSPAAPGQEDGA
Chain of Serine/threonine-protein kinase PLK1 (Homo sapiens) (P53350 whole entry): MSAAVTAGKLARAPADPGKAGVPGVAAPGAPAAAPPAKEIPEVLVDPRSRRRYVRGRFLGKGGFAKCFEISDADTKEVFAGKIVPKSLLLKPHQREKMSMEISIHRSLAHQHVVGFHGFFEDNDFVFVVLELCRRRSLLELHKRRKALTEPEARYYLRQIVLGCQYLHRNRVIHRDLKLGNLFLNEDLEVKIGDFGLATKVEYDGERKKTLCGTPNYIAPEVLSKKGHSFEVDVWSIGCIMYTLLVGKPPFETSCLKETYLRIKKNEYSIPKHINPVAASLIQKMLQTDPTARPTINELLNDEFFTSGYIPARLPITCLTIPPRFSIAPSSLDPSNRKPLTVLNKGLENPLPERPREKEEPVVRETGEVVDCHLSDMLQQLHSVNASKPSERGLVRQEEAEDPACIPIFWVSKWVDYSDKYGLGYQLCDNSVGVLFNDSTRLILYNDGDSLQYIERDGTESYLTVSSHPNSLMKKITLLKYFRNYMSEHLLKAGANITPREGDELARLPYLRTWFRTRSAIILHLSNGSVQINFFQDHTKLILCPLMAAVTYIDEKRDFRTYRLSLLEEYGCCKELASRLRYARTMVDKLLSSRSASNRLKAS
Chain of Activated CDC42 kinase 1 (Homo sapiens) (Q07912 whole entry, looked up): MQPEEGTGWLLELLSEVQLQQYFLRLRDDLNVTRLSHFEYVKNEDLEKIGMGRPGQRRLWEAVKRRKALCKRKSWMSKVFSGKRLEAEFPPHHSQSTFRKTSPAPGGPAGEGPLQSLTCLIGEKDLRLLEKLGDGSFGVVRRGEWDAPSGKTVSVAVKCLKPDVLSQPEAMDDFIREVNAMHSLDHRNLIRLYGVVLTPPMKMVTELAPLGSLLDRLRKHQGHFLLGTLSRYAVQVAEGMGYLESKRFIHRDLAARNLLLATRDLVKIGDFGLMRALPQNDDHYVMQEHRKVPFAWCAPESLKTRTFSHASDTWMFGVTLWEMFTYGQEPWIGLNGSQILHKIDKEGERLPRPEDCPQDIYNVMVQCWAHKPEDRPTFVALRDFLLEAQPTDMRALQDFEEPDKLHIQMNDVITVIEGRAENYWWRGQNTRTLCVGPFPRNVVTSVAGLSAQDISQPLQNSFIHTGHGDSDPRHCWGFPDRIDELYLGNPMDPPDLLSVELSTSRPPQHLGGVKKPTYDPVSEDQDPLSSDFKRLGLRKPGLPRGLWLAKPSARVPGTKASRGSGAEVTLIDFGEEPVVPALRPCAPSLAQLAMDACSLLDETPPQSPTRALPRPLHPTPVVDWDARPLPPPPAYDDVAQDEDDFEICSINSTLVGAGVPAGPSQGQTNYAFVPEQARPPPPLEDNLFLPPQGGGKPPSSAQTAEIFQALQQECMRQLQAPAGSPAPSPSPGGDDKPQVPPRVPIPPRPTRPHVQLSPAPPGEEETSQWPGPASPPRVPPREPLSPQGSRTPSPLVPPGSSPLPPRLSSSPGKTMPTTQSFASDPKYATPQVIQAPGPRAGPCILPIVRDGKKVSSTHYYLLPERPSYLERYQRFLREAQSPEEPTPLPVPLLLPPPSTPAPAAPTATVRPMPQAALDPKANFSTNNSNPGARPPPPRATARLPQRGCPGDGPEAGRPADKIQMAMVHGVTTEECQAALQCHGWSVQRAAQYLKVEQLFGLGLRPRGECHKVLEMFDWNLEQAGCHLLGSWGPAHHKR

In general, inhibition refers to the drop in the measured response relative to a control, in per cent. As for `CCN1CCN(Cc2ccc(NC(=O)c3ccc(C)c(/C=C/c4cnc5[nH]ccc5c4OC)c3)cc2C(F)(F)F)CC1`, the inhibition was -5.2% in assay [1]; 5.8% in assay [2]; 31.7% in assay [3]; 17.8% in assay [4]; 2.4% in [5]; 14.3% in [6]. Further, the inhibition in assay [7] is 26.1%; in [8], 34.3%; in assay [9] it was 10.1%; in [11], 11.8%; in assay [12], 1.8%; in assay [13], -0.7%. In addition, the inhibition in assay [14] was -9.6%. Besides, the inhibition at 0.5 µM in assay [10] turned out to be 36%.
Consider `CCN1CCN(Cc2ccc(NC(=O)c3ccc(C)c(Oc4ccnc5[nH]ccc45)c3)cc2C(F)(F)F)CC1`, for which the inhibition in assay [1] is -3.8%; in [2], 10.6%; in assay [3] it was 33.7%; in assay [4], 34%; in [5], 6.9%; in assay [6], -5.5%. Besides, the inhibition is 16.2% in assay [7]; 15.6% in [8]; 12.4% in assay [9]; -4.8% in assay [11]; -3.9% in assay [12]; 17.4% in [13]. Moreover, the inhibition in assay [14] was -0.7%. Also, the inhibition at 0.5 µM in assay [10] is -0.3%.

The values are drawn from ChEMBL document CHEMBL5696442, “Discovery of type II inhibitors of TGFβ-activated kinase 1 (TAK1) and mitogen-activated protein kinase kinase kinase kinase 2 (MAP4K2)” (J Med Chem, 2015).
